Compound activity: PubChem BioAssay, several laboratories
PostGolgi yeast = growth inhibition of a yeast mutant, post-Golgi transport screen. AID 739. post-Golgi transport phenotypic cell assay. inhibition, % at 10 µM. 98,000 compounds, 0.9% hits;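 further: yeast cells grown in 1536-well plates; yeast grown about 18 h at 30C before absorbance read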
tolC growth inh = blocks growth of E. coli BW25113 tolC mutant. growth inhibition, % at 10 µM (by protocol). OD615. 65,000 compounds, 2.2% hits. AID 573;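 active means growth inhibition at or above a cutoff equal to the mean over every tested compound plus 3 SD, cut at about 60% in these data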;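 further: growth measured after 20 h incubation at 37 °C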
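Doses: one dose of 10 µM final / Material: E. coli BW25113 ΔtolC::kan, tolC deletion mutant strain / Buffer or medium: LB with kanamycin 50 µg/mL / Evaluation: percent growth inhibition / Detection: optical density read at 615 nm / Incubation: 37 °C, 20 h exposure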
E coli WT exp = growth inhibitors of E. coli BW25113 wild type. OD600 absorbance. growth inhibition, % at 100 µM. 98,000 compounds, 0.15% hits. AID 710;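 active means growth inhibition above about 50% at one test dose, limit read from the data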;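 further: growth measured after 20 h incubation at 37 °C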
Pyk2 oligo antag = Pyk2 (human) oligomerization antagonism; Q293 cells, Pyk2 FERM NanoBiT luminescence; stronger effect = lower value; z-score (the deposit names both 25 µM and 10 µM); 99,000 compounds, 0.83% hits;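 active means Z-score of -3 or lower, scaled per plate to the spread of control and sample wells; inactive means z-score above -3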;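 further: negative z-score means lost luminescence so less FERM oligomerization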
Target sequence (Q14289 whole entry, looked up): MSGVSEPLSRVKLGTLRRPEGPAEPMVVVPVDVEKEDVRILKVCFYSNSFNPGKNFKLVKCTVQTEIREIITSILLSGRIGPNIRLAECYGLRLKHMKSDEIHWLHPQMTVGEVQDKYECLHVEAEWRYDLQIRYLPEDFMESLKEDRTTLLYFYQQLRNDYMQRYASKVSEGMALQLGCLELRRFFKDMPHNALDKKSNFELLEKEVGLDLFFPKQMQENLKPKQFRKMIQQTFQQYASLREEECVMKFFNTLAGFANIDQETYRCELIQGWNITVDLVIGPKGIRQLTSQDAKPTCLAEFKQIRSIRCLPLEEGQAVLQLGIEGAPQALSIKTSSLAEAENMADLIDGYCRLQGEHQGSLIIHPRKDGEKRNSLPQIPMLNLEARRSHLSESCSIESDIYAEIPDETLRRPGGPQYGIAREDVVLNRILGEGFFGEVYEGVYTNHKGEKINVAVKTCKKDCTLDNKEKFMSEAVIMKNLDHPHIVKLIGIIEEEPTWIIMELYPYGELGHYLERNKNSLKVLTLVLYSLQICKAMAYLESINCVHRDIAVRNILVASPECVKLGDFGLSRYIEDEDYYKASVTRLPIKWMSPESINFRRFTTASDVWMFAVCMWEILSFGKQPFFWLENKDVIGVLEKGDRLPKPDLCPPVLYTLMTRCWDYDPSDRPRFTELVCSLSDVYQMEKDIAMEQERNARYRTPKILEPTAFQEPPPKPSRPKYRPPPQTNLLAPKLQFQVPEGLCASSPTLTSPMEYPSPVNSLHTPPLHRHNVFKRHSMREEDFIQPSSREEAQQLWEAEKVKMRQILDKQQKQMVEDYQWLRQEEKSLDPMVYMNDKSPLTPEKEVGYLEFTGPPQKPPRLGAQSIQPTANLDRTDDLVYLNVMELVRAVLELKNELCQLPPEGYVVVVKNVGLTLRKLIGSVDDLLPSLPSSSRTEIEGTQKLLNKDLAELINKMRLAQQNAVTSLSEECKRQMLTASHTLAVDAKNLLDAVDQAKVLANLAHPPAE
PostGolgi ctrl = yeast control strain growth, post-Golgi counter-screen | efflux-deficient yeast background strain, growth absorbance A615, 16 h | inhibition, % at 10 µM | 98,000 compounds, 5% hits | AID 738
Cav32 inh = inhibitors of human Cav3.2 T-type calcium channel | Cav3.2-expressing cells, Fluo-4 calcium fluorescence FDSS; stronger effect = lower value | 100,000 compounds, 4% hits | B-score at 10 µM | O95180;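 active means single-dose well whose peak fluorescence ratio is a statistical outlier from its plate by either plate-standardised score or position-corrected B-score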
* = called active by the depositor; x = not tested or not shown. Rows were chosen to be rich in hits. Some 8.7% of all compounds tested hit in one or more screens of this group. Unless noted, no stated cut-off is given here; in the data, active means inhibition above about 30%; inactive means the rest.

SMILES	PostGolgi yeast	tolC growth inh	E coli WT exp	Pyk2 oligo antag	PostGolgi ctrl	Cav32 inh
Cc1noc(C)c1COC(=O)COc1cccc2c1OC(C)(C)C2	0.5	4.9	5.0	-0.16	-6.1	0.0403
COc1cc(NC(=O)c2cc(CC(C)C)on2)c(OC)cc1Cl	2.4	67.9*	-2.0	x	17.9	-2.13
O=C(Nc1cccc(C(F)(F)F)c1)N(Cc1ccc(Cl)cc1)CC(O)C(F)(F)F (stereo not drawn)	-10.2	x	11.0	-0.06	51.3*	-2.82
CCOC(=O)/C(N=Nc1c(Br)cc(Br)cc1Br)=C(\C)O	12.2	x	-4.0	-0.65	11.9	-0.632
O=C(NCCc1nc(-c2ccccc2)no1)c1ccccc1	x	x	x	x	x	0.326
Cc1cc(C)nc(NC(=O)C(C)C)n1	1.3	x	-2.0	-0.12	3.3	0.472
O=C(CSc1nc2ccccc2o1)Nc1ccccc1N1CCCCCC1	3.4	73.1*	-5.0	0.13	21.2	-6.58*
Cc1c(C)n(C(=O)CSc2nc3ccccc3[nH]2)c2ccccc12	-2.4	x	-8.0	0.27	31.4*	-2.59
O=S(=O)(NC12CC3CC(CC(C3)C1)C2)c1ccc(F)cc1	-4.9	x	-1.0	-1.53	31.1*	-0.507
CCN(CCCNC(=O)CNC(=O)Cn1cnc2ccccc2c1=O)c1cccc(C)c1	0.0	7.4	-9.0	1.63	-2.4	-3.9*
COCCCn1c(SCc2cccc(C(F)(F)F)c2)nc2cc(OC)c(OC)cc2c1=N	15.0	x	10.0	-1.77	41.8*	-0.555
COc1ccc(OC)c(NC(=O)Nc2ccc(Cl)cc2)c1	-3.5	x	1.0	-1.76	41.0*	-2.47
CC(=O)N1c2ccccc2N(Cc2ccc(C)cc2C)C(=O)C1(C)C	0.2	21.8	10.0	x	26.8	-8.3*
CCOc1ccc(C(O)C(CN2CCOCC2)c2ccccc2)cc1 (stereo not drawn)	13.2	x	-1.0	0.38	37.3*	0.663
Cc1cc2n(n1)C(c1ccc3c(c1)OCO3)Nc1c(C)cccc1-2 (stereo not drawn)	-1.2	71.3*	0.0	-0.64	17.4	-3.25
COc1ccc(Nc2ncnc3c2cnn3Cc2ccccc2)cc1	x	11.3	x	-2.84	x	-0.295
CCN(CC)S(=O)(=O)c1cc(C(=O)Nc2ccc(Cl)cn2)ccc1C	-0.6	34.6	-16.0	-1.82	21.1	-4.29*
Cc1cccc(N2CCN(C(=O)CCCSc3nc4ccccc4[nH]3)CC2)c1C	10.2	x	-10.0	-0.61	38.8*	-5.53*
C=CCc1ccc(O)c(-c2ccc(O)c(CC=C)c2)c1	x	x	x	x	x	-5.42*
c1ccc(Cc2nnc(N3CCOCC3)c3ccccc23)cc1	0.6	x	7.0	0.47	45.2*	-0.174
O=C(c1cc(C2CC2)on1)N1CCN(c2ccc(F)cc2)CC1	6.2	4.7	5.0	x	1.9	0.941
CCCc1nc2ccccc2c(C(=O)OCC(=O)Nc2ccc(S(=O)(=O)N3CCOCC3)cc2)c1CC	-3.5	x	-6.0	-4.55*	8.8	-0.465
Cc1cc(Nc2ccccc2)n(-c2nc3ccccc3[nH]2)n1	2.6	95.3*	-10.0	-0.86	41.2*	0.896
CCOc1ccc(C(C)=O)cc1CSc1nnc(-c2cccs2)n1CC1CCCO1 (stereo not drawn)	-6.8	11.0	-1.0	-0.58	11.7	-0.396
Cc1nn(C(=O)c2cccnc2)c(C)c1Sc1ccc(Br)cc1	18.9	x	15.0	-0.45	32.5*	0.424
SMILES	PostGolgi yeast	tolC growth inh	E coli WT exp	Pyk2 oligo antag	PostGolgi ctrl	Cav32 inh
COc1ccc(N2CCN(C(=O)CC34CC5CC(CC(C5)C3)C4)CC2)c([N+](=O)[O-])c1	x	x	x	-1.15	x	x
COC(=O)c1cccc2nc3c(C(C)O)cccc3nc12 (stereo not drawn)	x	x	x	x	x	-0.615
O=C1Nc2ccc(Cl)cc2[C@@](C#CC2CC2)(C(F)(F)F)O1	x	x	x	x	x	-5.24*
Cc1c(C(c2ccc([N+](=O)[O-])cc2)c2c(C)n(C)n(-c3ccccc3)c2=O)c(=O)n(-c2ccccc2)n1C	-1.6	x	-2.0	-0.48	7.3	0.858
O=C(Nc1ccccc1-c1nc2ccccc2o1)c1ccc2c(c1)OCCO2	x	-18.5	x	x	x	x
CC(C)[C@H]1CC[C@@H](C)C(C(=O)c2ccccc2)C1=O (stereo partly drawn)	x	x	x	0.39	x	x
Cc1cc(C)nc(SCC(=O)Nc2ccc(N3CCOCC3)c(Cl)c2)n1	-2.5	45.8	24.0	0.82	-0.7	x
Brc1ccccc1OCCCn1cnc2ccccc21	0.3	x	11.0	-3.92*	30.3*	-2.87
CCCCNC(=O)Cc1cc(=O)[nH]c(=O)[nH]1	x	x	x	x	x	0.222
Cc1cc(NC(=O)CCC(=O)N(CCc2ccccc2)C(C(=O)NC2CCCC2)c2ccco2)no1 (stereo not drawn)	-5.1	19.8	0.0	-1.09	-4.2	-3.66*
Cc1sc(NC(=O)c2ccco2)c(CN2CCN(c3ccccn3)CC2)c1C	-4.7	62.6*	-6.0	-1.53	30.0	0.168
COc1ccc(S(=O)(=O)n2nc(-c3ccc(Cl)cc3)cc2N)cc1OC	-1.0	x	-6.0	x	30.9*	0.585
O=C1CC(O)(C(F)(F)F)Oc2c1ccc1ccccc21 (stereo not drawn)	4.5	96.6*	35.0	-1.24	36.8*	-4.25*
CC1=C(C)C(=O)C(CCCCC#CCCCC#CCO)=C(C)C1=O	x	8.9	x	x	x	-4.13*
CC(C)(C)NC(=O)Cn1c(-c2nonc2N)nc2ccccc21	-4.4	x	1.0	-1.11	-0.3	1.03
O=C1NCCCC1C(=O)N/N=C/c1ccccc1 (stereo not drawn)	-1.4	x	3.0	1.91	2.0	0.102
Cc1nc(N[C@@H](Cc2ccccc2)C(=O)O)c2oc3ccccc3c2n1	-1.6	x	5.0	0.61	26.7	x
CCCOc1nc2c(c(=O)n(C)c(=O)n2C)n1Cc1cccc2ccccc12	4.1	64.9*	-6.0	-1.54	37.4*	-2.73
Cc1ccc(Nc2ncccc2C(=O)NCc2cccs2)c(C)c1	-2.0	x	-22.0	-1.44	44.1*	-1.25
C/C(=N\NC(=O)c1ccccc1O)C1C(=O)c2ccccc2C1=O	-0.9	x	9.0	-2.58	9.1	-7.19*
COCCOC(=O)c1c(C)oc2ccc(NS(=O)(=O)c3ccc(C(=O)O)cc3)cc12	x	1.5	x	-0.37	x	-0.0282
Clc1ccc(CN2CCN(c3ncnc4scc(-c5cccs5)c34)CC2)cc1	6.8	x	-12.0	-1.94	58.0*	-1.05
COn1c(SCC(=O)N(C)C)nc2ccccc2c1=O	14.5	-7.1	-1.0	0.63	-5.4	0.538
COc1ccc(-n2c(Cc3cccn3C)nnc2SCC(=O)Nc2ccccc2F)cc1	8.7	10.1	3.0	x	9.0	-4.45*
COc1ccccc1CNC(=O)c1ccc(NS(=O)(=O)c2c(C)noc2C)cc1	8.9	-11.6	2.0	-0.49	-9.2	-1.59
COc1ccc(C2C(C#N)=C(N)N(c3sc4c(c3C#N)CCCC4)C3=C2C(=O)CC(C)(C)C3)cc1 (stereo not drawn)	-8.8	x	-5.0	-1.66	1.8	0.68
